From article PMC4479701 (mBio, 2015)
Converted amounts (≈) assume the structure as drawn.

Legend:
Cryptococcus neoformans = test: In vitro susceptibility testing; type: cell-based; settings: Cryptococcus neoformans
C. neoformans [1] = test: Mouse model of cryptococcosis, intravenous infection; type: in vivo, mouse (CBA/J); settings: 8 mice per group, vehicle 7.0 ± 1.1
[2] = tested on: GlcCer synthesis in J774.16 cells; test: Labeling of mammalian cells with [3H]palmitate, TLC of GlcCer; type: cell-based, murine; settings: [3H]palmitate labeling, 6 h
In short: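 J774.16 macrophages (5 × 10^6 cells/ml) adhered for 14 h in six-well plates. They were exposed for 4 h to test compound at the concentrations used for the fungal labeling, then given 30 µCi/ml [3H]palmitic acid for a further 2 h.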

C. neoformans [3] = test: Transmission electron microscopy, intracellular vesicles; type: cell-based; settings: 4 µg/ml, 6 h; untreated 0.33 ± 0.36
Candida spp. = test: In vitro susceptibility; type: cell-based; settings: most Candida spp. examined
In short: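 Inoculum prepared per CLSI M27-A3. Plates incubated at 37°C with 5% CO2 for 24 to 96 h. MIC was the lowest concentration inhibiting 50% of growth versus the drug-free control. Minimum fungicidal concentration was also measured: serial dilutions from wells were plated on YPD agar, and MFC was the lowest concentration yielding three or fewer colonies (99% of inoculum killed).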

C. albicans SC 5314 = test: Mouse model of invasive candidiasis; type: in vivo, mouse (CBA/J); settings: after 21 days of infection; 1.2 mg/kg/day i.p.; 8 mice per group
In short: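 Female CBA/J mice, 8 weeks old (8 per group), were infected i.v. with 100 µl containing 10^5 C. albicans SC-5314. Test compound was given i.p. at 1.2 mg/kg/day in 100 µl PBS with 0.4% DMSO immediately after inoculation; untreated mice received vehicle. Survival was monitored. Organs of survivors were homogenized in 10 ml PBS, diluted tenfold, and plated on YPD at 30°C for 72 h for CFU.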

[4] = tested on: sphingolipids of C. neoformans; test: Sphingolipid profiling by TLC and LC-MS; type: cell-based; settings: LC-MS; D0 data not shown
[5] = In vivo toxicity, blood work; set-up: species or system mouse (CBA/J)
In short: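 Female CBA/J mice, 4 weeks old: five received 1.2 mg/kg/day test compound for 60 days, and three controls received a daily solvent injection. On day 60, blood was collected into one K2EDTA tube and one plain tube allowed to clot.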

C. neoformans cells [6] = test: In vitro passages, development of resistance; type: cell-based; settings: 15 days of in vitro passages (120 generations), 10^6 cells/ml; data not shown
C. neoformans cells [7] = test: In vitro killing assay; type: cell-based
In short: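 An overnight C. neoformans culture was washed in PBS and resuspended in HEPES-buffered YNB, pH 7.4. 2 × 10^4 cells were exposed to 1, 2 or 4 µg/ml test compound in 10 ml (0.4% DMSO final), at 37°C, 5% CO2, on a rotary shaker at 200 rpm. Aliquots taken at time points were diluted, plated on YPD, incubated 72 h at 30°C, and CFU counted.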

C. neoformans [8] = test: Synergism assay; type: cell-based
P. murina [9] = test: Murine pneumocystosis, corticosteroid-immunosuppressed; type: in vivo, mouse (C3H/HeN); settings: mice immunosuppressed with corticosteroids
In short: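 Corticosteroid-immunosuppressed mice were infected with P. murina by cohousing with seed mice for 2 weeks. […] Treatment lasted 13 days. Lung homogenate slides were stained with Diff-Quik for trophic forms and cresyl echt violet for asci.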

In vitro toxicity = type: cell-based, murine; settings: mouse, J774.16 macrophage cells
In short: (§1)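 J774.16 murine macrophages were kept in DMEM with 10% FBS and 1% pen-strep, and used until passage eight. At passage 7, 10^5 cells/well were allowed to adhere for 14 h. Test compound was then added at 0.1 to 100 µg/ml, with drug-free wells as controls. Incubation at 37°C, 5% CO2.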

J774 cells = test: In vitro toxicity; type: cell-based, murine
In short: as §1

P. murina [10] = test: Murine pneumocystosis, CD4-depleted; type: in vivo, mouse (C3H/HeN); settings: 1.25 mg/kg/day
In short: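 Twelve mice were CD4-depleted with 300 µg GK 1.5 antibody i.p. on days 1, 3 and 7. They were infected by exposure to P. murina-infected mice, then given 100 µg GK 1.5 i.p. weekly for 6 weeks. Treatment followed at 1.25 or 12.5 mg/kg/day for 14 days, with GK 1.5 continued; controls received vehicle.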

[11] = tested on: GlcCer synthesis in C. neoformans; test: In vivo labeling with [3H]palmitate, TLC of GlcCer; type: cell-based; settings: [3H]palmitate labeling
C. neoformans [12] = test: Mouse model of cryptococcosis, intranasal infection; type: in vivo, mouse (CBA/J); settings: 1.2 mg/kg/day i.p.
In short: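 Mice (10 per group) were infected by nasal inoculation of 20 µl containing 5 × 10^5 C. neoformans. Test compound was given i.p. at 1.2 mg/kg/day in 100 µl PBS with 0.4% DMSO, starting 2 h after inoculation. Survival followed up to 60 days. Organs of survivors were homogenized in 10 ml PBS, diluted serially 1:10, plated on YPD, and incubated at 30°C for 72 h for CFU.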

## OC(Cn1cncn1)(Cn1cncn1)c1ccc(F)cc1F [fluconazole, reference compound]
Cryptococcus neoformans
  MIC: > 64 µg/mL
C. neoformans [1]; 10 mg/kg/day i.p.
  survival, days postinfection: 10 ± 2 days

## C[C@@H]1[C@H](O)[C@@H](C)/C=C/C=C/C=C/C=C/C=C/C=C/C=C/[C@H](O[C@@H]2O[C@H](C)[C@@H](O)[C@H](N)[C@@H]2O)C[C@@H]2O[C@](O)(C[C@@H](O)C[C@@H](O)[C@H](O)CC[C@@H](O)C[C@@H](O)CC(=O)O[C@H]1C)C[C@H](O)[C@H]2C(=O)O [amphotericin B, reference compound]
C. neoformans [1]; 1.2 mg/kg/day i.p.
  survival, days postinfection: 23.5 ± 6.5 days

## O=C(NN=Cc1ccc(O)c(Br)c1)c1cccc(Br)c1 [D0, 3-bromo-N′-(3-bromo-4-hydroxybenzylidene) benzohydrazide]
[2]
  synthesis of mammalian GlcCer or other sphingolipids: no significant changes
C. neoformans [3]
  numbers of vesicles per square micrometer of cell surface area: 0.93 ± 0.54
Candida spp.
  in vitro susceptibility: resistant
C. albicans SC 5314
  mice still alive: 75%
[4]
  levels of C18 hydroxyceramide and its desaturated and methylated forms: decreased
[5]; after 60 days of treatment
  all other blood parameters for liver and kidney function: normal
[5]; mouse, in vivo
  tolerability in animals: well tolerated
C. neoformans cells [6]
  development of resistance: did not develop resistance
C. neoformans cells [7]; time-kill assay, 37°C, 5% CO2, pH 7.4
  type of killing: time-dependent killing
C. neoformans cells [7]; within 24 h
  dead cells: 100%
C. neoformans [8]; combined with caspofungin
  interaction category: additive (additive effect, FIC = 1)
C. neoformans [8]; combined with fluconazole
  interaction category: highly synergistic
C. neoformans [8]; combined with tunicamycin
  interaction category: additive (additive effect, FIC = 1)
P. murina [9]
  toxicity: some toxicity
In vitro toxicity
  EC50 at 48 h: 50 µg/mL (≈ 126 µM)
J774 cells; J774 EC50 versus MIC
  EC50/MIC80 selectivity index: > 100
J774 cells; macrophage cell line
  selectivity index (EC50/MIC ratio): > 50
P. murina [10]
  survival: significantly improved survival
  toxicity: no apparent signs of toxicity
C. neoformans [1]; 1.2 mg/kg/day i.p.
  survival, days postinfection: 10.5 ± 4.2 days
[11]
  synthesis of GlcCer: significantly inhibited
C. neoformans [12]
  brain tissue burden (CFU): eradication of fungal cells
  lung tissue burden (CFU): decrease of fungal load
C. neoformans [12]; up to 60 days, 10 mice per group
  mice surviving C. neoformans infection: 70%
